Experimental data taken from ChEMBL document CHEMBL4339192, “De Novo Designed Amphipathic α-Helical Antimicrobial Peptides Incorporating Dab and Dap Residues on the Polar Face To Treat the Gram-Negative Pathogen, Acinetobacter baumannii” (J Med Chem, 2019).
Where a SMILES comes first, the peptide text is derived from it. [ ]: non-standard residue; d: D form.

How the values were obtained:
Type in all cases: functional
[1] = system: Acinetobacter baumannii; assay: Antibacterial activity against polymyxin B/colistin-resistant Acinetobacter baumannii M89941 measured after 24 hrs by microtiter dilution method; conditions: M89941, 24 h
How it was run: (§1)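 Broth microdilution in Mueller-Hinton (MH) medium. […] Plates were incubated 24 h at 37 °C. MIC was the lowest peptide concentration that inhibited growth, based on three sets of replicates.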

[2] = system: Acinetobacter baumannii; assay: Antibacterial activity against polymyxin B/colistin-resistant Acinetobacter baumannii M89955 measured after 24 hrs by microtiter dilution method; conditions: M89955, 24 h; how it was run: as §1
[3] = system: Acinetobacter baumannii; assay: Antibacterial activity against polymyxin B/colistin-resistant Acinetobacter baumannii M89953 measured after 24 hrs by microtiter dilution method; conditions: M89953, 24 h; how it was run: as §1
[4] = system: Acinetobacter baumannii; assay: Antibacterial activity against polymyxin B/colistin-resistant Acinetobacter baumannii M89952 measured after 24 hrs by microtiter dilution method; conditions: M89952, 24 h; how it was run: as §1
[5] = system: Acinetobacter baumannii; assay: Antibacterial activity against polymyxin B/colistin-resistant Acinetobacter baumannii M89951 measured after 24 hrs by microtiter dilution method; conditions: M89951, 24 h; how it was run: as §1
[6] = system: Acinetobacter baumannii; assay: Antibacterial activity against Acinetobacter baumannii 649 measured after 24 hrs in presence of 25% human serum by microtiter dilution method; conditions: Acinetobacter baumannii, 649, 24 h
How it was run: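 Blood strain 649 was tested by MH broth microdilution with and without 25% (v/v) human serum added to the medium. The test used a final inoculum of 5 × 10^5 cfu/mL and incubation at 37 °C. The ratio is the MIC in serum over the MIC in MH alone.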

[7] = system: Acinetobacter baumannii; assay: Antibacterial activity against Acinetobacter baumannii 649 measured after 24 hrs by microtiter dilution method; conditions: Acinetobacter baumannii, 649, 24 h; how it was run: as §1
[8] = system: Acinetobacter baumannii; assay: Antibacterial activity against Acinetobacter baumannii isolate 1035794 measured after 24 hrs by microtiter dilution method; conditions: isolate 1035794, 24 h; how it was run: as §1
[9] = system: Acinetobacter baumannii; assay: Antibacterial activity against Acinetobacter baumannii isolate 952654 measured after 24 hrs by microtiter dilution method; conditions: isolate 952654, 24 h; how it was run: as §1
[10] = system: Acinetobacter baumannii; assay: Antibacterial activity against Acinetobacter baumannii isolate 964304 measured after 24 hrs by microtiter dilution method; conditions: isolate 964304, 24 h; how it was run: as §1
[11] = system: Acinetobacter baumannii; assay: Antibacterial activity against Acinetobacter baumannii isolate 1002956 measured after 24 hrs by microtiter dilution method; conditions: isolate 1002956, 24 h; how it was run: as §1
[12] = system: Acinetobacter baumannii; assay: Antibacterial activity against Acinetobacter baumannii isolate 968886 measured after 24 hrs by microtiter dilution method; conditions: isolate 968886, 24 h; how it was run: as §1
[13] = system: Acinetobacter baumannii; assay: Antibacterial activity against Acinetobacter baumannii isolate 965463 measured after 24 hrs by microtiter dilution method; conditions: isolate 965463, 24 h; how it was run: as §1
[14] = system: Acinetobacter baumannii; assay: Antibacterial activity against Acinetobacter baumannii isolate 1021371 measured after 24 hrs by microtiter dilution method; conditions: isolate 1021371, 24 h; how it was run: as §1
[15] = system: Acinetobacter baumannii; assay: Antibacterial activity against Acinetobacter baumannii isolate 963659 measured after 24 hrs by microtiter dilution method; conditions: isolate 963659, 24 h; how it was run: as §1
[16] = system: Acinetobacter baumannii; assay: Antibacterial activity against Acinetobacter baumannii isolate 1010282 measured after 24 hrs by microtiter dilution method; conditions: isolate 1010282, 24 h; how it was run: as §1
[17] = system: Acinetobacter baumannii; assay: Antibacterial activity against Acinetobacter baumannii isolate 961997 measured after 24 hrs by microtiter dilution method; conditions: isolate 961997, 24 h; how it was run: as §1
[18] = system: Acinetobacter baumannii; assay: Antibacterial activity against Acinetobacter baumannii isolate 1035166 measured after 24 hrs by microtiter dilution method; conditions: isolate 1035166, 24 h; how it was run: as §1
[19] = system: Acinetobacter baumannii; assay: Antibacterial activity against Acinetobacter baumannii isolate 981650 measured after 24 hrs by microtiter dilution method; conditions: isolate 981650, 24 h; how it was run: as §1
[20] = system: Acinetobacter baumannii; assay: Antibacterial activity against Acinetobacter baumannii isolate 1001611 measured after 24 hrs by microtiter dilution method; conditions: isolate 1001611, 24 h; how it was run: as §1
[21] = system: Acinetobacter baumannii; assay: Antibacterial activity against Acinetobacter baumannii isolate 1018887 measured after 24 hrs by microtiter dilution method; conditions: isolate 1018887, 24 h; how it was run: as §1
[22] = system: Acinetobacter baumannii; assay: Antibacterial activity against Acinetobacter baumannii isolate 9383370 measured after 24 hrs by microtiter dilution method; conditions: isolate 9383370, 24 h; how it was run: as §1
[23] = system: Acinetobacter baumannii; assay: Antibacterial activity against Acinetobacter baumannii isolate 1017395 measured after 24 hrs by microtiter dilution method; conditions: isolate 1017395, 24 h; how it was run: as §1
[24] = system: Acinetobacter baumannii; assay: Antibacterial activity against polymyxin B/colistin-resistant Acinetobacter baumannii M89963 measured after 24 hrs by microtiter dilution method; conditions: M89963, 24 h; how it was run: as §1
[25] = system: Acinetobacter baumannii; assay: Antibacterial activity against Acinetobacter baumannii isolate 1010245 measured after 24 hrs by microtiter dilution method; conditions: isolate 1010245, 24 h; how it was run: as §1
[26] = system: Acinetobacter baumannii; assay: Antibacterial activity against polymyxin B/colistin-resistant Acinetobacter baumannii M89949 measured after 24 hrs by microtiter dilution method; conditions: M89949, 24 h; how it was run: as §1
[27] = system: Acinetobacter baumannii; assay: Antibacterial activity against Acinetobacter baumannii isolate 977751 measured after 24 hrs by microtiter dilution method; conditions: isolate 977751, 24 h; how it was run: as §1

Measured: MIC

CC(=O)N[C@H](CCCCN)C(=O)N[C@H](CC(C)C)C(=O)N[C@H](CCCNC(=N)N)C(=O)N[C@H](CO)C(=O)N[C@H](CC(C)C)C(=O)N[C@H](CC(C)C)C(=O)N[C@H](CCCNC(=N)N)C(=O)N[C@@H](C(=O)N[C@H](CC(C)C)C(=O)N[C@H](CO)C(=O)N[C@H](CCCNC(=N)N)C(=O)N[C@H](C)C(=O)N[C@H](CCCCN)C(=O)N[C@H](C)C(=O)N[C@H](C)C(=O)N[C@H](CCCCN)C(=O)N[C@H](CC(C)C)C(=O)N[C@H](CCCNC(=N)N)C(=O)N[C@@H](C(=O)N[C@H](CC(C)C)C(=O)N[C@H](CC(C)C)C(=O)N[C@H](CCCNC(=N)N)C(=O)N[C@H](C)C(=O)N[C@H](CC(C)C)C(=O)N[C@H](CO)C(=O)N[C@H](CCCNC(=N)N)C(N)=O)[C@H](C)O)[C@H](C)O (Ac-[dK][dL][dR][dS][dL][dL][dR][dT][dL][dS][dR][dA][dK][dA][dA][dK][dL][dR][dT][dL][dL][dR][dA][dL][dS][dR]-NH2)
1.3 µM: [1] | [6]
0.7 µM: [2] | [3] | [4] | [5] | [7]

CC(=O)N[C@H](CCCCN)C(=O)N[C@H](CC(C)C)C(=O)N[C@H](CCCCN)C(=O)N[C@H](CO)C(=O)N[C@H](CC(C)C)C(=O)N[C@H](CC(C)C)C(=O)N[C@H](CCCCN)C(=O)N[C@@H](C(=O)N[C@H](CC(C)C)C(=O)N[C@H](CO)C(=O)N[C@H](CCCCN)C(=O)N[C@H](C)C(=O)N[C@H](CCCCN)C(=O)N[C@H](C)C(=O)N[C@H](C)C(=O)N[C@H](CCCCN)C(=O)N[C@H](CC(C)C)C(=O)N[C@H](CCCCN)C(=O)N[C@@H](C(=O)N[C@H](CC(C)C)C(=O)N[C@H](CC(C)C)C(=O)N[C@H](CCCCN)C(=O)N[C@H](C)C(=O)N[C@H](CC(C)C)C(=O)N[C@H](CO)C(=O)N[C@H](CCCCN)C(N)=O)[C@H](C)O)[C@H](C)O (Ac-[dK][dL][dK][dS][dL][dL][dK][dT][dL][dS][dK][dA][dK][dA][dA][dK][dL][dK][dT][dL][dL][dK][dA][dL][dS][dK]-NH2)
0.3 µM: [11] | [1] | [2] | [5] | [6] | [7] | [27]
1.4 µM: [10] | [17]
0.7 µM: all other assays above
